Non-standard residues stand in square brackets, D forms with d. Residues, ends and D or L forms follow the SMILES beside them. *: point of attachment. X1 = CC[N+]1=C(C=CC=CC=C2N(CCCCCC(=O)NCCN3C(=O)CC(*)C3=O)c3ccc(S(=O)(=O)O)cc3C2(C)C)C(C)(C)c2cc(S(=O)(=O)[O-])ccc21; Propanoyl(3-maleimido) = O=C1C=CC(=O)N1CCC(=O)*; Ahx = NCCCCCC(=O)O
Key:
MMP-8 = assay: MMP-8
MMP-13 = assay: MMP-13
hepsin = assay: hepsin; conditions: up to 2 h
legumain = assay: legumain
matriptase = assay: matriptase
enterokinase = assay: enterokinase; conditions: up to 2 h
[1] = test system: prostate-specific antigen; assay: prostate-specific antigen; conditions: up to 2 h
[2] = Tumor standardized uptake value; format: in vivo; conditions: mouse, iv
PyMT mammary tumors = assay: Fluorescence imaging contrast in PyMT tumor-bearing mice; format: in vivo, mouse; conditions: PyMT mice; for fluorescence contrast in tumors relative to adjacent normal tissue (in words): Cy5-labeled ACPP i.v., 6 h, data not shown
Method in brief: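 PyMT transgenic mice bearing spontaneous mammary tumors were anesthetized with ketamine 80 mg/kg plus midazolam 5 mg/kg (1:1) and weighed. They were injected via the tail vein with Cy5 peptide: free peptide 100 μl of 100 μM (10 nmol) or albumin-reactive peptide 100 μl of 30 μM (3 nmol). Maestro imaging (ex 640 ± 24 nm, em >700 nm) was done at 6 h or 48 h, comparing tumor with adjacent normal tissue.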

plasmin = assay: 50 nM plasmin; conditions: human recombinant, 37 °C, up to 2 h
neutrophil elastase = assay: 50 nM enzyme in the manufacturer's recommended buffer; conditions: up to 4 h
trypsin = trypsin (Bos taurus, UniProt P00760); assay: Cleavage by purified trypsin; format: in vitro ADME, bovine; conditions: Cy5-labeled ACPP, gel (supplemental Fig. 4)
Sequence of trypsin (P00760 24-246): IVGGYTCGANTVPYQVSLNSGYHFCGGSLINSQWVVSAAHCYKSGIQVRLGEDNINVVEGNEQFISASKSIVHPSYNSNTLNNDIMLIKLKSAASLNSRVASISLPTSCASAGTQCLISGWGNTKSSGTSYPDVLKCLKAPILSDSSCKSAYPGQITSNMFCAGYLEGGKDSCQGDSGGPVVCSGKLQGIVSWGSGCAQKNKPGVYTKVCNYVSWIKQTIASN
Method in brief: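 Commercial active-form purified enzyme at 50 nm was incubated with 5 μm Cy5-labeled peptide in the manufacturer's recommended buffer. Samples were mixed with Tricine sample buffer, boiled 1 min, and resolved on 10–20% Tricine acrylamide gels. Gels were imaged quantitatively at excitation 628 ± 20 nm and emission >700 nm, and the percentage of cleaved versus uncleaved peptide was quantified.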

[3] = Effect of inhibitors on cleavage of RLQLKL ACPP by PyMT tumor cystic fluid; format: biochemical, mouse; conditions: 5 μM Cy5-labeled RLQLKL ACPP, 2% cystic fluid, 2 h; 5 mM Ca-DTPA, 50 μM TPEN, 18 μM SB3CT, 50 nM GM6001, 0.26 μM prinomastat, 150 nM aprotinin, 100 μM leupeptin, 60 μM α1-antitrypsin; gel
Method in brief: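 Cystic fluid was aspirated by syringe from surgically exposed fluid-filled mammary tumor nodules of PyMT mice. The 5 μm Cy5 peptide was incubated at 37 °C for 2 h in PBS with 1 μm ZnCl2. Inhibitors were used at manufacturer-recommended concentrations, including 10 μm E-64, 1 μm pepstatin A, protease inhibitor mixture III (1:1000) and mixture III plus DTPA. Cleavage was read by Tricine gel electrophoresis and Cy5 fluorescence imaging.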

[4] = Effect of inhibitors on cleavage of RLQLKL ACPP by tumor extract; format: biochemical, mouse; conditions: 5 μM Cy5-labeled RLQLKL ACPP, tumor extract 2.0 to 0.25%; 60 μM α1-antitrypsin; gel
Method in brief: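 Fresh tumor tissue was gently homogenized in PBS on ice and spun at 14,000 × g for 1 min; the supernatant served as the extract. The 5 μm Cy5 peptide was digested at 37 °C in PBS containing 1 μm ZnCl2, with or without 60 μm α1-antitrypsin. Aliquots were taken from 20 min to 18 h, with the 2-h point reported. Cleavage was quantified by Tricine gel and fluorescence imaging.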

Tumor uptake = format: in vivo; conditions: nude, mouse, tumor (MDA-MB-435 M4A4 xenograft), iv, 10 nmol
Method in brief: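 After imaging, mice were euthanized with isoflurane. 30 mg of each tissue was homogenized in 100 μl Tris pH 7.6 with 1% SDS, heated to 85 °C for 10 min, microwaved 10 s and spun at 20,500 × g for 15 min, then imaged. Tissue-specific spiked standards calibrated fluorescence. SUV = tissue peptide molality ÷ injected dose (mol/kg body weight). Values are means ± S.D.; two-tailed t tests.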

## NH2-e9-(ahx)-RLQLKL-r9-c-(Cy5)-NH2
MMP-8
  not cleaved: no cleavage
MMP-13
  not cleaved: no cleavage
hepsin
  not cleaved: less than 3% cleavage
legumain
  not cleaved: no cleavage
matriptase
  not cleaved: no cleavage
enterokinase
  not cleaved: less than 3% cleavage
[1]
  not cleaved: less than 3% cleavage

## CC[N+]1=C(C=CC=CC=C2N(CCCCCC(=O)NCCN3C(=O)CC(SC[C@@H](NC(=O)[C@@H](CCCNC(=N)N)NC(=O)[C@@H](CCCNC(=N)N)NC(=O)[C@@H](CCCNC(=N)N)NC(=O)[C@@H](CCCNC(=N)N)NC(=O)[C@@H](CCCNC(=N)N)NC(=O)[C@@H](CCCNC(=N)N)NC(=O)[C@@H](CCCNC(=N)N)NC(=O)[C@@H](CCCNC(=N)N)NC(=O)[C@@H](CCCNC(=N)N)NC(=O)[C@H](CC(C)C)NC(=O)[C@H](CCCCNC(C)=O)NC(=O)[C@H](CC(C)C)NC(=O)[C@H](CCC(N)=O)NC(=O)[C@H](CC(C)C)NC(=O)[C@H](CCCNC(=N)N)NC(=O)CCCCCNC(=O)[C@@H](CCC(=O)O)NC(=O)[C@@H](CCC(=O)O)NC(=O)[C@@H](CCC(=O)O)NC(=O)[C@@H](CCC(=O)O)NC(=O)[C@@H](CCC(=O)O)NC(=O)[C@@H](CCC(=O)O)NC(=O)[C@@H](CCC(=O)O)NC(=O)[C@@H](CCC(=O)O)NC(=O)[C@@H](CCC(=O)O)NC(=O)CCN4C(=O)C=CC4=O)C(N)=O)C3=O)c3ccc(S(=O)(=O)O)cc3C2(C)C)C(C)(C)c2cc(S(=O)(=O)[O-])ccc21 (stereo partly shown) [Mal-RLQLK(Ac)L ACPP] ({Propanoyl(3-maleimido)}-[dE][dE][dE][dE][dE][dE][dE][dE][dE][Ahx]RLQLK(Ac)L[dR][dR][dR][dR][dR][dR][dR][dR][dR][dC](X1)-NH2)
[2]; PyMT, 3 nmol
  SUV at 48 h: 2.3 ± 0.6 SUV
PyMT mammary tumors; fluorescence imaging 48 h postinjection of 3 nmol
  Tumor to non-tumor contrast, albumin-reactive peptide: 5.1 fold

## H2N-e9-(ahx)-RLQLK(Ac)L-r9-c-(Cy5)-NH2
plasmin
  not cleaved: not cleaved by plasmin (2 h)
Neutrophil elastase
  fragment found: K(Ac)Lr9c-(Cy5), major

## GMMYRS [GMMYRS ACPP]
trypsin
  cleavage by trypsin (in words): efficiently cleaved
PyMT mammary tumors
  fluorescence contrast in tumors relative to adjacent normal tissue (in words): little fluorescence contrast

## α1-antitrypsin: natural inhibitor of elastase [reference compound]
[3]
  inhibition of cystic fluid cleavage of RLQLKL ACPP (in words): inhibited
[4]
  inhibition of tumor extract cleavage of RLQLKL ACPP (in words): significantly inhibited

## CC[N+]1=C(C=CC=CC=C2N(CCCCCC(=O)NCCN3C(=O)CC(SC[C@@H](NC(=O)[C@@H](CCCNC(=N)N)NC(=O)[C@@H](CCCNC(=N)N)NC(=O)[C@@H](CCCNC(=N)N)NC(=O)[C@@H](CCCNC(=N)N)NC(=O)[C@@H](CCCNC(=N)N)NC(=O)[C@@H](CCCNC(=N)N)NC(=O)[C@@H](CCCNC(=N)N)NC(=O)[C@@H](CCCNC(=N)N)NC(=O)[C@@H](CCCNC(=N)N)NC(=O)CNC(=O)[C@H](C)NC(=O)[C@H](CC(C)C)NC(=O)CNC(=O)[C@H](CC(C)C)NC(=O)[C@@H]4CCCN4C(=O)CCCCCNC(=O)[C@@H](CCC(=O)O)NC(=O)[C@@H](CCC(=O)O)NC(=O)[C@@H](CCC(=O)O)NC(=O)[C@@H](CCC(=O)O)NC(=O)[C@@H](CCC(=O)O)NC(=O)[C@@H](CCC(=O)O)NC(=O)[C@@H](CCC(=O)O)NC(=O)[C@@H](CCC(=O)O)NC(=O)[C@H](N)CCC(=O)O)C(N)=O)C3=O)c3ccc(S(=O)(=O)O)cc3C2(C)C)C(C)(C)c2cc(S(=O)(=O)[O-])ccc21 (stereo partly shown) [PLGLAG ACPP, reference compound] (H-[dE][dE][dE][dE][dE][dE][dE][dE][dE][Ahx]PLGLAG[dR][dR][dR][dR][dR][dR][dR][dR][dR][dC](X1)-NH2)
[2]
  SUV: 0.51 ± 0.05 SUV

## RTRYED [RTRYED ACPP]
trypsin
  cleavage by trypsin (in words): efficiently cleaved
PyMT mammary tumors
  fluorescence contrast in tumors relative to adjacent normal tissue (in words): little fluorescence contrast

## CC[N+]1=C(C=CC=CC=C2N(CCCCCC(=O)NCCN3C(=O)CC(SC[C@@H](NC(=O)[C@@H](CCCNC(=N)N)NC(=O)[C@@H](CCCNC(=N)N)NC(=O)[C@@H](CCCNC(=N)N)NC(=O)[C@@H](CCCNC(=N)N)NC(=O)[C@@H](CCCNC(=N)N)NC(=O)[C@@H](CCCNC(=N)N)NC(=O)[C@@H](CCCNC(=N)N)NC(=O)[C@@H](CCCNC(=N)N)NC(=O)[C@@H](CCCNC(=N)N)NC(=O)[C@@H](CC(C)C)NC(=O)[C@@H](CCCCN)NC(=O)[C@@H](CC(C)C)NC(=O)[C@@H](CCC(N)=O)NC(=O)[C@@H](CC(C)C)NC(=O)[C@@H](CCCNC(=N)N)NC(=O)CCCCCNC(=O)[C@@H](CCC(=O)O)NC(=O)[C@@H](CCC(=O)O)NC(=O)[C@@H](CCC(=O)O)NC(=O)[C@@H](CCC(=O)O)NC(=O)[C@@H](CCC(=O)O)NC(=O)[C@@H](CCC(=O)O)NC(=O)[C@@H](CCC(=O)O)NC(=O)[C@@H](CCC(=O)O)NC(=O)[C@H](N)CCC(=O)O)C(N)=O)C3=O)c3ccc(S(=O)(=O)O)cc3C2(C)C)C(C)(C)c2cc(S(=O)(=O)[O-])ccc21 (stereo partly shown) [rlqlkl]
Tumor uptake
  SUV at 6 h: 0.34 ± 0.16 SUV
